The subject of the first assay is Nucleic Acid. As to the kind of experiment: Antitumor potency on human breast MCF-7 cell lines. The assay is classed as functional, cell-based. Particulars: MCF7. An outline of the steps:
(§1)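 Human lines kept in RPMI-1640 with 5% FBS, L-glutamine and penicillin/streptomycin; seeded as single-cell suspensions at 2000 (MCF-7), 500 (WiDr) or 750 (2780) cells/well. Drugs in DMSO, serially diluted in PBS pH 7.4 in half-log steps, were added on day 2 (final DMSO ≤0.1%). Exposure 6 days at 37 °C, 5% CO2. MTT was added for 4 h, formazan dissolved in DMSO, A570 read as % of untreated control. 6 wells per concentration, ≥2 assays, IC50s averaged.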
Take `CO[C@@]12C(COC(N)=O)C3=C(C(=O)C(C)=C(Nc4ccc(Br)cc4)C3=O)N1CC1NC12` (stereo not given in full): 2.66 nM corresponded to half-maximal inhibition (IC50).
On the same count and under the same terms, next, `CO[C@@]12C(COC(N)=O)c3c(O)c(/N=C4/C=CN=N4)c(C)c(O)c3N1CC1NC12` (stereo not given in full): 72.4 nM; `CO[C@@]12C(COC(N)=O)C3=C(C(=O)C(C)=C(NCCc4ccccn4)C3=O)N1CC1NC12` (stereo not given in full): 22.8 nM; `CO[C@@]12C(COC(N)=O)c3c(O)c(N=C4C=CC(=N)C=C4)c(C)c(O)c3N1CC1NC12` (stereo not given in full): 13.1 nM.
On the same count and under the same terms, next, `CO[C@@]12C(COC(N)=O)C3=C(C(=O)C(C)=C(NCCc4ccco4)C3=O)N1CC1NC12` (stereo not given in full): 36.6 nM; `CO[C@@]12C(COC(N)=O)c3c(O)c(/N=C4\C=CC(=O)C(I)=C4)c(C)c(O)c3N1CC1NC12` (stereo not given in full): 16.3 nM.
With `CO[C@@]12C(COC(N)=O)C3=C(C(=O)C(C)=C(Nc4ccccc4)C3=O)N1CC1NC12` (stereo not given in full), the IC50 (usually the concentration at which inhibition is half-maximal) was 1.32 nM.
In turn, `CO[C@@]12C(COC(N)=O)c3c(O)c(/N=C4\C=CC(=O)C([N+](=O)[O-])=C4)c(C)c(O)c3N1CC1NC12` (stereo not given in full) registered an IC50 of 22.7 nM.
Compound `CO[C@@]12C(COC(N)=O)C3=C(C(=O)C(C)=C(OCC4CC4)C3=O)N1CC1NC12` (stereo not given in full) displayed an IC50 of 0.51 nM.
Same read-out and setting: next, `CO[C@@]12C(COC(N)=O)C3=C(C(=O)C(C)=C(Nc4ccc5[nH]ccc5c4)C3=O)N1CC1NC12` (stereo not given in full): 1.1 nM; `COC1=C(C)C(=O)C2=C(C1=O)[C@@H](COC(N)=O)[C@@]1(OC)[C@H]3N[C@H]3CN21` [MITOMYCIN A]: 0.63 nM.
As to `CO[C@@]12C(COC(N)=O)C3=C(C(=O)C(C)=C(Nc4ccc(I)cc4)C3=O)N1CC1NC12` (stereo not given in full), the midpoint of inhibition, the IC50, lay at 2.84 nM.
`CO[C@@]12[C@H](COC(N)=O)C3=C(C(=O)C(C)=C(N)C3=O)N1C[C@@H]1N[C@@H]12` [MITOMYCIN] came in with an IC50 of 32.2 nM.
Still for that read-out and setting: next, `CO[C@@]12C(COC(N)=O)C3=C(C(=O)C(C)=C(OCCOCCO)C3=O)N1CC1NC12` (stereo not given in full): 80.6 nM; `C#CCNC1=C(C)C(=O)C2=C(C1=O)C(COC(N)=O)[C@@]1(OC)C3NC3CN21` (stereo not given in full): 4.4 nM.

The subject of the next assay is Nucleic Acid. As to the kind of experiment: Antitumor potency on human ovarian 2780 cell lines.
Conditions: not given
The assay is classed as functional. An outline of the steps:
as §1
As to `CO[C@@]12C(COC(N)=O)C3=C(C(=O)C(C)=C(Nc4ccc(Br)cc4)C3=O)N1CC1NC12` (stereo not given in full), half-maximal inhibition (IC50) was put at 1.84 nM.
`CO[C@@]12C(COC(N)=O)c3c(O)c(/N=C4/C=CN=N4)c(C)c(O)c3N1CC1NC12` (stereo not given in full) returned a half-inhibitory concentration (IC50) of 38.5 nM.
Compound `CO[C@@]12C(COC(N)=O)C3=C(C(=O)C(C)=C(NCCc4ccccn4)C3=O)N1CC1NC12` (stereo not given in full) showed an IC50 of 77.4 nM.
Still for that read-out and setting: next, `CO[C@@]12C(COC(N)=O)c3c(O)c(N=C4C=CC(=N)C=C4)c(C)c(O)c3N1CC1NC12` (stereo not given in full): 50 nM; `CO[C@@]12C(COC(N)=O)C3=C(C(=O)C(C)=C(NCCc4ccco4)C3=O)N1CC1NC12` (stereo not given in full): 59.5 nM.
On the same count and under the same terms, next, `CO[C@@]12C(COC(N)=O)c3c(O)c(/N=C4\C=CC(=O)C(I)=C4)c(C)c(O)c3N1CC1NC12` (stereo not given in full): 29 nM.
`CO[C@@]12C(COC(N)=O)C3=C(C(=O)C(C)=C(Nc4ccccc4)C3=O)N1CC1NC12` (stereo not given in full): the IC50 is 2.6 nM.
Take `CO[C@@]12C(COC(N)=O)c3c(O)c(/N=C4\C=CC(=O)C([N+](=O)[O-])=C4)c(C)c(O)c3N1CC1NC12` (stereo not given in full): half-maximal inhibition (IC50) required 10.8 nM.
On to `CO[C@@]12C(COC(N)=O)C3=C(C(=O)C(C)=C(OCC4CC4)C3=O)N1CC1NC12` (stereo not given in full), for which the IC50 was found to be 0.45 nM.
In the case of `CO[C@@]12C(COC(N)=O)C3=C(C(=O)C(C)=C(Nc4ccc5[nH]ccc5c4)C3=O)N1CC1NC12` (stereo not given in full), the IC50 was determined as 3.1 nM.
On the same count and under the same terms, next, `COC1=C(C)C(=O)C2=C(C1=O)[C@@H](COC(N)=O)[C@@]1(OC)[C@H]3N[C@H]3CN21` [MITOMYCIN A]: 0.22 nM; `CO[C@@]12C(COC(N)=O)C3=C(C(=O)C(C)=C(Nc4ccc(I)cc4)C3=O)N1CC1NC12` (stereo not given in full): 1.6 nM; `CO[C@@]12[C@H](COC(N)=O)C3=C(C(=O)C(C)=C(N)C3=O)N1C[C@@H]1N[C@@H]12` [MITOMYCIN]: 14.8 nM.
Still for that read-out and setting: next, `CO[C@@]12C(COC(N)=O)C3=C(C(=O)C(C)=C(OCCOCCO)C3=O)N1CC1NC12` (stereo not given in full): 36.6 nM; `C#CCNC1=C(C)C(=O)C2=C(C1=O)C(COC(N)=O)[C@@]1(OC)C3NC3CN21` (stereo not given in full): 2.1 nM.

For a further assay, the system named is Nucleic Acid. As to the kind of experiment: Antitumor potency on human colon WIDR cell lines. The assay is classed as functional, cell-based.
Conditions: not given
An outline of the steps:
as §1
`CO[C@@]12C(COC(N)=O)C3=C(C(=O)C(C)=C(Nc4ccc(Br)cc4)C3=O)N1CC1NC12` (stereo not given in full) yielded an IC50 of 1.19 nM.
Same read-out and setting: the value for `CO[C@@]12C(COC(N)=O)c3c(O)c(/N=C4/C=CN=N4)c(C)c(O)c3N1CC1NC12` (stereo not given in full) was 13 nM.
In turn, `CO[C@@]12C(COC(N)=O)C3=C(C(=O)C(C)=C(NCCc4ccccn4)C3=O)N1CC1NC12` (stereo not given in full) gave an IC50 of 26.2 nM.
Compound `CO[C@@]12C(COC(N)=O)c3c(O)c(N=C4C=CC(=N)C=C4)c(C)c(O)c3N1CC1NC12` (stereo not given in full) returned an IC50 of 28.8 nM.
Same read-out and setting: the value for `CO[C@@]12C(COC(N)=O)C3=C(C(=O)C(C)=C(NCCc4ccco4)C3=O)N1CC1NC12` (stereo not given in full) was 40.3 nM; that for `CO[C@@]12C(COC(N)=O)c3c(O)c(/N=C4\C=CC(=O)C(I)=C4)c(C)c(O)c3N1CC1NC12` (stereo not given in full) was 6.52 nM; that for `CO[C@@]12C(COC(N)=O)C3=C(C(=O)C(C)=C(Nc4ccccc4)C3=O)N1CC1NC12` (stereo not given in full) was 1.09 nM.
Same read-out and setting: the value for `CO[C@@]12C(COC(N)=O)c3c(O)c(/N=C4\C=CC(=O)C([N+](=O)[O-])=C4)c(C)c(O)c3N1CC1NC12` (stereo not given in full) was 25.5 nM.
Same read-out and setting: the value for `CO[C@@]12C(COC(N)=O)C3=C(C(=O)C(C)=C(OCC4CC4)C3=O)N1CC1NC12` (stereo not given in full) was 0.16 nM; that for `CO[C@@]12C(COC(N)=O)C3=C(C(=O)C(C)=C(Nc4ccc5[nH]ccc5c4)C3=O)N1CC1NC12` (stereo not given in full) was 1.07 nM.
In turn, `COC1=C(C)C(=O)C2=C(C1=O)[C@@H](COC(N)=O)[C@@]1(OC)[C@H]3N[C@H]3CN21` [MITOMYCIN A] yielded an IC50 of 0.052 nM.
On to `CO[C@@]12C(COC(N)=O)C3=C(C(=O)C(C)=C(Nc4ccc(I)cc4)C3=O)N1CC1NC12` (stereo not given in full), for which the IC50 was 0.63 nM.
Same read-out and setting: the value for `CO[C@@]12[C@H](COC(N)=O)C3=C(C(=O)C(C)=C(N)C3=O)N1C[C@@H]1N[C@@H]12` [MITOMYCIN] was 13 nM; that for `CO[C@@]12C(COC(N)=O)C3=C(C(=O)C(C)=C(OCCOCCO)C3=O)N1CC1NC12` (stereo not given in full) was 25.8 nM; that for `C#CCNC1=C(C)C(=O)C2=C(C1=O)C(COC(N)=O)[C@@]1(OC)C3NC3CN21` (stereo not given in full) was 3.9 nM.

For a further assay, the species on record is Mus musculus. In words: Minimum effective dose was measured against P388 leukemia in mice. The assay is classed as functional.
Conditions: not given
Regarding `CO[C@@]12C(COC(N)=O)C3=C(C(=O)C(C)=C(OCC4CC4)C3=O)N1CC1NC12` (stereo not given in full), the MED amounted to 1.03 µmol/kg.
The compound `COC1=C(C)C(=O)C2=C(C1=O)[C@@H](COC(N)=O)[C@@]1(OC)[C@H]3N[C@H]3CN21` [MITOMYCIN A] returned an MED of 0.14 µmol/kg.
`CO[C@@]12C(COC(N)=O)C3=C(C(=O)C(C)=C(OCCOCCO)C3=O)N1CC1NC12` (stereo not given in full) gave an MED of 0.3 µmol/kg.

The subject of the next assay is P388. In words: Antitumor potency on P388 leukemia cells in culture. The assay is classed as functional, cell-based. To be noted: Mus musculus. Summed up:
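P388 cells (ATCC CCL-46) plated as a single-cell suspension at 300 cells/well. Drugs in DMSO, serially diluted in PBS pH 7.4 in half-log steps, were added on day 1 (final DMSO ≤0.1%). Exposure 6 days at 37 °C, 5% CO2. MTT was added for 4 h, formazan dissolved in DMSO, absorbance read at 570 nm as % of untreated control. 6 wells per concentration, ≥2 assays, IC50 averaged.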
The compound `CO[C@@]12C(COC(N)=O)C3=C(C(=O)C(C)=C(Nc4ccc(Br)cc4)C3=O)N1CC1NC12` (stereo not given in full) showed an IC50 of 1.92 nM.
Consider `CO[C@@]12C(COC(N)=O)c3c(O)c(/N=C4/C=CN=N4)c(C)c(O)c3N1CC1NC12` (stereo not given in full), for which the midpoint of inhibition, the IC50, lay at 15.5 nM.
The compound `CO[C@@]12C(COC(N)=O)C3=C(C(=O)C(C)=C(NCCc4ccccn4)C3=O)N1CC1NC12` (stereo not given in full) registered an IC50 of 53.5 nM.
The same measure, in the same setting: the value for `CO[C@@]12C(COC(N)=O)c3c(O)c(N=C4C=CC(=N)C=C4)c(C)c(O)c3N1CC1NC12` (stereo not given in full) was 18.8 nM; that for `CO[C@@]12C(COC(N)=O)C3=C(C(=O)C(C)=C(NCCc4ccco4)C3=O)N1CC1NC12` (stereo not given in full) was 26.6 nM.
On the same count and under the same terms, next, `CO[C@@]12C(COC(N)=O)C3=C(C(=O)C(C)=C(Nc4ccccc4)C3=O)N1CC1NC12` (stereo not given in full): 1.71 nM.
Still for that read-out and setting: next, `CO[C@@]12C(COC(N)=O)C3=C(C(=O)C(C)=C(OCC4CC4)C3=O)N1CC1NC12` (stereo not given in full): 0.31 nM; `COC1=C(C)C(=O)C2=C(C1=O)[C@@H](COC(N)=O)[C@@]1(OC)[C@H]3N[C@H]3CN21` [MITOMYCIN A]: 0.24 nM.
With `CO[C@@]12C(COC(N)=O)C3=C(C(=O)C(C)=C(Nc4ccc(I)cc4)C3=O)N1CC1NC12` (stereo not given in full), the IC50 came out at 1.62 nM.
Consider `CO[C@@]12[C@H](COC(N)=O)C3=C(C(=O)C(C)=C(N)C3=O)N1C[C@@H]1N[C@@H]12` [MITOMYCIN], for which the midpoint of inhibition, the IC50, lay at 50.8 nM.
As for `CO[C@@]12C(COC(N)=O)C3=C(C(=O)C(C)=C(OCCOCCO)C3=O)N1CC1NC12` (stereo not given in full), the IC50 was 18.7 nM.
On the same count and under the same terms, next, `C#CCNC1=C(C)C(=O)C2=C(C1=O)C(COC(N)=O)[C@@]1(OC)C3NC3CN21` (stereo not given in full): 9.7 nM.

The values are drawn from ChEMBL document CHEMBL1125594 (J Med Chem, 1991).
